# Source: ChEMBL document CHEMBL1135769, “Design, synthesis, and biological evaluation of aryloxyethyl thiocyanate derivatives against Trypanosoma cruzi” (J Med Chem, 2002)
# Experiments:
# Trypanosoma cruzi [1] = experiment: Antiproliferative activity against epimastigote form of Trypanosoma cruzi; assay type: functional, organism-based
# How it was run: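 Y-strain epimastigotes grown at 28 °C in brain-heart infusion (37 g/L) with hemin chlorohydrate (20 mg/L) and 10% newborn calf serum. Inoculum was (2-3) × 10^6 cells/mL. Compounds were tested at 1, 10, 50 and 100 µg/mL, each in quadruplicate, with at most 1% ethanol. Growth was read as A600. Percent inhibition came from the absorbance change from start to end versus controls, and IC50 was estimated by linear and polynomial regression.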
# Trypanosoma cruzi [2] = experiment: Antiparasitic activity against amastigote form of Trypanosoma cruzi
# Trypanosoma cruzi [3] = experiment: Inhibition of growth of uM; assay type: functional
# How it was run: (§1)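 Epimastigotes (Y strain) were cultured at 28 °C in brain-heart infusion medium with hemin and 10% newborn calf serum, starting at (2-3) × 10^6 cells/mL, with at most 1% ethanol vehicle. Culture density was followed by absorbance at 600 nm. Percent growth inhibition = 100 − (ΔA drug-treated × 100 / ΔA control), where ΔA is the change from start to end of the experiment.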
# Trypanosoma cruzi [4] = experiment: (§2) Percent Inhibition of growth of uM; assay type: functional
# How it was run: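 Y-strain T. cruzi epimastigotes grown at 28 °C in brain-heart infusion (37 g/L) with hemin (20 mg/L) and 10% newborn calf serum. Start inoculum (2-3) × 10^6 cells/mL. Four concentrations (1, 10, 50, 100 µg/mL), each in quadruplicate, with at most 1% ethanol. Growth read as A600 at start and end; percent inhibition taken against untreated cultures. IC50 estimated by linear and polynomial regression.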
# Trypanosoma cruzi [5] = experiment: Inhibitory activity towards Trypanosoma cruzi
# Trypanosoma cruzi [6] = experiment: as §2; assay type: functional; how it was run: as §1; remark: listed apart in the source
# Trypanosoma cruzi [7] = experiment: Percent Inhibition of multiplication of Trypanosoma cruzi; assay type: functional
# How it was run: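 Intracellular assay in L6E9 myoblasts irradiated with 2000 rad, seeded at 1.2 × 10^7 cells/flask in DMEM with 20% FCS and held 24 h at 35 °C. Cells infected 2 h with 5 × 10^7 Y-strain trypomastigotes/flask, then washed. Drugs added at several concentrations with 1.0 µCi [5,6-3H]uracil for 72 h. Percent inhibition of uracil uptake from mean cpm versus infected untreated cells. Host-cell toxicity checked by phase-contrast microscopy.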
# Trypanosoma cruzi [8] = experiment: Inhibition against Trypanosoma cruzi at a concentration of 70 uM; assay type: functional; how it was run: as §1
SMILES,IC50 (Trypanosoma cruzi [1]),further results
Cc1ccc(OCCOC2CCCCO2)c(C)c1 (stereo not drawn),> 70 µM,
Cc1ccc(S(=O)(=O)c2cc(Oc3ccccc3)ccc2OCCOC2CCCCO2)cc1 (stereo not drawn),> 70 µM,
C/C=C/c1cc(Oc2ccccc2)ccc1OCCOC1CCCCO1 (stereo not drawn),> 60 µM,
C=CCSC(=S)NCCOc1ccc(Oc2ccccc2)cc1,33.3 µM,IC50 (Trypanosoma cruzi [2]): > 70 µM
Cc1cccc(OCCSC#N)c1C,14.8 µM,
Cc1ccccc1OCCSC#N,16.4 µM,
N#CSCCOc1ccccc1Cl,11.4 µM,
Cc1cccc(C)c1OCCSC#N,13.3 µM,IC50 (Trypanosoma cruzi [2]): > 70 µM
[O-][S+](c1ccccc1)c1ccc(OCCOC2CCCCO2)cc1 (stereo not drawn),> 70 µM,
CC(C)(C)/N=C(\S)NCCOc1ccc(Oc2ccccc2)cc1,40.3 µM,
C=CCc1cc(Oc2ccccc2)ccc1OCCSC#N,> 60 µM,IC50 (Trypanosoma cruzi [2]): > 70 µM
Clc1ccccc1OCCOC1CCCCO1 (stereo not drawn),> 70 µM,Inhibition (Trypanosoma cruzi [3]): 22%
Cc1ccc(OCCSC#N)c(C)c1,18.8 µM,IC50 (Trypanosoma cruzi [2]): 5 µM
C=CCc1cc(Oc2ccccc2)ccc1OCCOC1CCCCO1 (stereo not drawn),> 60 µM,
CC(=O)N1CCN(c2ccc(OCC3COC(Cn4ccnc4)(c4ccc(Cl)cc4Cl)O3)cc2)CC1 (stereo not drawn) [KETOCONAZOLE],,Inhibition (Trypanosoma cruzi [4]): 18%
C[S+]([O-])CCCCN=C=S (stereo not drawn) [SULFORAPHANE],> 120 µM,IC50 (Trypanosoma cruzi [5]): 15 µM
Ic1ccccc1OCCOC1CCCCO1 (stereo not drawn),> 60 µM,Inhibition (Trypanosoma cruzi [3]): 20%
N#CSCCOc1ccccc1,16.8 µM,
[N-]=[N+]=NCC(O)COc1ccc(Oc2ccccc2)cc1 (stereo not drawn),> 70 µM,
Cc1cccc(C)c1OCCOC1CCCCO1 (stereo not drawn),> 70 µM,
O=C=NCCOc1ccc(Oc2ccccc2)cc1,> 70 µM,Inhibition (Trypanosoma cruzi [6]): 28%
Cc1cccc(OCCOC2CCCCO2)c1C (stereo not drawn),> 70 µM,
Cc1ccc(OCCSC#N)cc1,12.1 µM,
C[S@+]([O-])CCCCN=C=S [L-SULFORAPHANE],102 µM,

SMILES,IC50 (Trypanosoma cruzi [1]),further results
S=C(NCCOc1ccc(Oc2ccccc2)cc1)SCc1ccccc1,32.2 µM,IC50 (Trypanosoma cruzi [2]): > 70 µM
N#CSCCOc1ccc([S+]([O-])c2ccccc2)cc1 (stereo not drawn),7.7 µM,IC50 (Trypanosoma cruzi [2]): 58.8 µM
c1ccc(Oc2ccc(OCCSc3ccccc3)cc2)cc1,62.1 µM,
N#CSCCOc1ccc(Nc2ccccc2)cc1,3.3 µM,Inhibition (Trypanosoma cruzi [7]): 10%; IC50 (Trypanosoma cruzi [2]): 41.1 µM
c1ccc(Nc2ccc(OCCOC3CCCCO3)cc2)cc1 (stereo not drawn),31.4 µM,
N#CSCCOc1ccc2c(c1)[nH]c1ccccc12,10.3 µM,
Cc1ccc(OCCOC2CCCCO2)cc1 (stereo not drawn),> 70 µM,Inhibition (Trypanosoma cruzi [3]): 11%
O=C(NCCOc1ccc(Oc2ccccc2)cc1)C1CC1,> 70 µM,inhibition at 70 µM (Trypanosoma cruzi [8]): 31%
c1ccc(CSCCOc2ccc(Oc3ccccc3)cc2)cc1,> 60 µM,Inhibition (Trypanosoma cruzi [3]): 41%
Cc1ccc(C)c(OCCOC2CCCCO2)c1 (stereo not drawn),> 70 µM,Inhibition (Trypanosoma cruzi [3]): 15%
Cc1cc(C)cc(OCCSC#N)c1,19.3 µM,
CS/C(S)=N/CCOc1ccc(Oc2ccccc2)cc1,45.6 µM,IC50 (Trypanosoma cruzi [2]): 27.4 µM
c1ccc(Cn2c3ccccc3c3ccc(OCCOC4CCCCO4)cc32)cc1 (stereo not drawn),> 70 µM,
S=C=NCCOc1ccc(Oc2ccccc2)cc1,15.9 µM,IC50 (Trypanosoma cruzi [2]): 46.7 µM
c1ccc(Oc2ccc(OCC3CN3)cc2)cc1 (stereo not drawn),41.5 µM,
Cc1ccccc1OCCOC1CCCCO1 (stereo not drawn),> 70 µM,
Cc1ccc(S(=O)(=O)c2cc(Oc3ccccc3)ccc2OCCSC#N)cc1,4.7 µM,
CSCCOc1ccc(Oc2ccccc2)cc1,> 100 µM,Inhibition (Trypanosoma cruzi [3]): 18%
N#CSCCOc1ccccc1I,18.5 µM,IC50 (Trypanosoma cruzi [2]): > 70 µM
Cc1cc(C)cc(OCCOC2CCCCO2)c1 (stereo not drawn),> 70 µM,
Cc1ccc(C)c(OCCSC#N)c1,14.5 µM,
C/C=C/c1cc(Oc2ccccc2)ccc1OCCSC#N,6.8 µM,IC50 (Trypanosoma cruzi [2]): 14 µM
N#CSCCOc1ccccc1Br,20.2 µM,
